Source: PubChem
FLuc inh counter: firefly luciferase enzyme inhibitors, primary screen, artefact control for luciferase-based inhibitor screens, biochemical, luminescence, ATPLite | Luciferin 4-monooxygenase (Photinus pyralis), P08659 | 10 min | inhibition, % at 10 µM | 1.5% of 200,000 active;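 active = inhibition above about 50% when tested at 10 µM, limit read from the data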
Target sequence (P08659 whole entry, looked up): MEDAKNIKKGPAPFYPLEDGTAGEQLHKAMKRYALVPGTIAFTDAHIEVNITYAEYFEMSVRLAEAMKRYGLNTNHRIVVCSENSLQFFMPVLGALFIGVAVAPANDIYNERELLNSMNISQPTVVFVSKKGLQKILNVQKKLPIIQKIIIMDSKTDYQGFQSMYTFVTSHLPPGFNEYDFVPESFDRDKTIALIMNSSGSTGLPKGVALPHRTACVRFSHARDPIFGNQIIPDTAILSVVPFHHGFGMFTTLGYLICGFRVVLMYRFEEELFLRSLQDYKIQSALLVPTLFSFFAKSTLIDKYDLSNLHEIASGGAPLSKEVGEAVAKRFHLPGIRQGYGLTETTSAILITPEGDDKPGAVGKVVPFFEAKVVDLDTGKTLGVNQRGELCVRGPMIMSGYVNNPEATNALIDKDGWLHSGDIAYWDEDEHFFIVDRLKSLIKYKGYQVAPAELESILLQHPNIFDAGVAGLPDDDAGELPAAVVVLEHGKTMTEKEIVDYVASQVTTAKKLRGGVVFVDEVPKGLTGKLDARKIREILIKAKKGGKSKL
APP 5'UTR act: activators of APP 5'UTR luciferase reporter, primary screen, SH-SY5Y cells | SH-SY5Y APP 5'UTR luciferase reporter, luminescence; zero percent = DMSO vehicle wells | activation, % at 2 µM | 1% of 190,000 active | AID 1276, 2008;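 active = activation above a set limit, based on mean plus 3 SD of controls, cut at about 140% in these data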
STAT1 act: STAT1 signaling activators, primary screen, cell-based, HTS, luciferase reporter; 2.6% of 200,000 active; NIH 3T3 STAT1-luciferase reporter, IFN-gamma, luminescence; 100% = IFN-gamma alone, no compound; activation (% of control), % at 5.5 µM; AID 932, 2007;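 active = activation above the screen-wide mean activation plus 3 SD, cut at about 130% in these data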;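 note: raw ratio to IFN-gamma control signal so 100% means no change and 0% no light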
NF-kB expr up: activators of NF-kB expression in neurons, primary screen, cell-based, HTS | AID 1239, 2008 | human neuronal cells, NF-kB reporter expression; hits give high values | fold change at 12.5 µM | 1.6% of 190,000 active; in the data active = fold change above about 3.3
FLuc stim CS: FLuc activators, initial screening, artefact control for FLuc-dependent activation tests, biochemical, ATPlite luminescence | Luciferin 4-monooxygenase (Photinus pyralis), P08659 | ATPlite luciferase biochemical, 10 min; 0 = ATP-free wells, 1 = DMSO control | activation factor at 10 µM | 200,000 tested, under 10 active;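 active = luciferase activation factor, scaled between plate controls, of at least 2 with compound at 10 µM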
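test system = cell-free luciferase reagent | medium = PBS as buffer for the ATP substrate | dosing = test compounds dosed from 2 mM stocks in 100% DMSO | incubation = 10 min at ambient temperature | detection = luminescence measurement of luciferase light output | benchmarks = low control with PBS replacing ATP, high control enzyme plus ATP without compound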
An asterisk follows results filed as active; . = no result given. Shown are actives, neighbours in structure and some others; about 4.1% of the full set was active somewhere.

SMILES | FLuc inh counter | APP 5'UTR act | STAT1 act | NF-kB expr up | FLuc stim CS
O=C(Sc1cccc2cccnc12)c1ccc(F)cc1 | -4 | -71 | 173* | 0.15 | 1
Clc1ccc(Cn2ncc3c(N4CCOCC4)ncnc32)cc1 | -10 | 3 | 102 | 0.51 | 1.1
O=C(COc1ccccc1)Nc1nccs1 | 44 | 128 | 122 | 3.2 | 0.6
COc1ccc(-c2cc(-c3cc(F)ccc3O)[nH]n2)cc1OC | -1 | 136* | 106 | 2.9 | 1
O=C(Nc1ccccn1)c1ccc2c(c1)OCCO2 | 74* | 128 | 110 | 4.2* | 0.3
c1ccn2cc(CSc3nnc4ccccn34)nc2c1 | -3 | 94 | 147* | 2.3 | 1
Cc1cc(C(=O)COc2cccnc2[N+](=O)[O-])c(C)n1Cc1ccco1 | 4 | -5 | 89 | 1.5 | 1
CCOC(=O)c1ccc(COc2ccc(C(C)C)cc2)o1 | -1 | 134 | 111 | 2.1 | 1
CCc1ccc(NC(=S)N2CCCCCCC2)cc1 | 54* | 34 | 119 | 2.1 | 0.5
CCCC(CCC)C(=O)Nc1ccc2c(c1)N(C(=O)CCN1CCN(C)CC1)c1ccccc1CC2 | -4 | 10 | 93 | 1.1 | 1
O=C(N/N=C/c1cn(-c2ccccc2)nc1-c1cc2ccccc2o1)c1ccccc1Br | 6 | 188* | 120 | 1.9 | 0.9
COc1ccc(NC(=O)c2cncc(Br)c2)cc1S(=O)(=O)N1CCCCC1 | -6 | -6 | 94 | 0.44 | 1.1
O=C(N/N=C/c1c[nH]c2ccccc12)c1cc(-c2ccc3ccccc3c2)n[nH]1 | 19 | -88 | 140* | 0.61 | 0.8
COc1cc(SC)ccc1C(=O)NCCOc1ccc(F)cc1 | -4 | 53 | 135* | 3.2 | 1
O=C(c1ccc(-c2ccc([N+](=O)[O-])cc2Cl)o1)N1CCOCC1 | 14 | 25 | 133* | 1.9 | 0.9
COc1ccc(-c2ccc(-c3nnn(CC(=O)N4CCOCC4)n3)cc2)cc1 | 74* | 37 | 114 | 2.2 | 0.3
CCOc1ccc(-n2nc3c(-n4ncc(C#N)c4N)nnc(C)c3c2C)cc1 | . | -5 | 96 | . | .
Clc1ccc(Cn2ncc3c(N4CCCCC4)ncnc32)cc1 | -6 | 17 | 97 | 0.51 | 1.1
Nc1cc2sc(-c3ccc(C(=O)O)cc3)nc2cc1Cl | 76* | 103 | 107 | 3.1 | 0.2
O=C(Nc1ccc2c(c1)OCCO2)c1ccc(Cl)c([N+](=O)[O-])c1 | 12 | 33 | 104 | 2.7 | 0.9
Cc1cc(C)c(C#N)c(Sc2ccccc2N)n1 | -4 | 29 | 139* | 1.1 | 1
O=C(CNC(=O)c1ccc(-c2ccccc2)cc1)OCc1c(F)cccc1Cl | 0 | -10 | 105 | 1.3 | 1
COc1ccccc1-c1noc(-c2ccco2)n1 | 27 | 118 | 131* | 2.6 | 0.7
Cc1cc(C)n2nc(CCCCc3nc4nc(C)cc(C)n4n3)nc2n1 | -6 | -4 | 106 | 1.1 | 1.1
N#C/C(=C(/O)COC(=O)CSc1ccc2ccccc2c1)c1nc2ccccc2[nH]1 | 0 | 8 | 102 | 3.5* | 1
SMILES | FLuc inh counter | APP 5'UTR act | STAT1 act | NF-kB expr up | FLuc stim CS
COCCn1c(C)cc(C(=O)COC(=O)c2ccc([N+](=O)[O-])o2)c1C | 36 | -3 | 94 | 0.99 | 0.6
CSc1nsc(N/N=C/c2ccc3c(c2)OCO3)c1C#N | 35 | 168* | 150* | 3.9* | 0.6
ClC1(Cl)CC1CSc1nc2ccccc2[nH]1 (stereo not drawn) | 8 | 43 | 114 | 2.2 | 0.9
CC(C)C(=O)O/N=C(\N)c1ccccn1 | -6 | 13 | 96 | 0.83 | 1.1
CCC(=O)Nc1cc(C(=O)OCC(=O)c2ccccc2Cl)ccc1C | 30 | 24 | 125 | 2.2 | 0.7
O=C(OCCN1CCOCC1)c1cccs1 | -9 | 1 | 99 | 1.3 | 1.1
C#CCNC(=O)/C=C/c1ccc(OC)cc1 | 21 | 55 | 120 | 2 | 0.8
CCOC(=O)c1sc(-c2ccccc2)cc1NC(=O)Nc1ccccc1 | 3 | 3 | 99 | 0.84 | 1
CC1CC(C)(C)NC(=S)N1CCCC(=O)Nc1ccc2c(c1)OCCO2 (stereo not drawn) | 4 | 61 | 137* | 1.2 | 1
